Measured values taken from ChEMBL document CHEMBL1157378, “Role for cell density in antifungal drug resistance in Candida albicans biofilms” (2007).
≈ marks a conversion by molar mass, not a printed value.

Experiments:
Format in all cases: functional
Candida albicans [1] = assay: Antimicrobial activity against fluconazole-resistant Candida albicans FH5 intact biofilms after 48 hrs by XTT assay; conditions: FH5, 48 h
Outline: (§1)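 Biofilm seeded at 1 x 10^6 cells/ml in RPMI in polystyrene microtiter wells and grown 48 h at 37°C in a moist chamber. Washed once and drug added to the same well (twofold dilutions, 1,024 to 0.0313 µg/ml) for 48 h at 37°C (caspofungin 24 h). Read-out: XTT/menadione reduction at 490 nm.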

Candida albicans [2] = assay: Antimicrobial activity against Candida albicans SC5314 at planktonic cell density of 10^8 cells/ml after 48 hrs by XTT assay; conditions: SC5314, 48 h
Outline: (§2)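 YNB-grown yeast (50 mM glucose, room temperature, shaken, to ~2 x 10^8 cells/ml) washed into MOPS-buffered RPMI 1640 with L-glutamine and set to the stated density. Exposed to twofold serial drug dilutions (1,024 to 0.0313 µg/ml) at 37°C, 48 h (caspofungin 24 h), with drug-free controls. Read-out: XTT (0.5 g/liter) plus 1 µM menadione, formazan at 490 nm.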

Candida albicans [3] = assay: Antimicrobial activity against Candida albicans GDH2346 at planktonic cell density of 10^3 cells/ml after 48 hrs by XTT assay; conditions: GDH2346, 48 h; outline: as §2
Candida albicans [4] = assay: Antimicrobial activity against Candida albicans FH1 dissociated biofilms at cell density of 10^8 cells/ml after 48 hrs by XTT assay; conditions: FH1, 48 h
Outline: (§3)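 Polystyrene-well biofilms (48 h, 37°C) washed, then broken up in 100 µl RPMI by scraping and aspiration. Cells used undiluted (about 2 x 10^8 cells/ml equivalent) or adjusted by A600 against a hemacytometer-calibrated yeast standard curve. Drug exposure at 37°C for 48 h (caspofungin 24 h), then XTT/menadione read at 490 nm.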

Candida albicans [5] = assay: Antimicrobial activity against Cdr1, Cdr2 and Mdr1 deficient Candida albicans DSY1050 at planktonic cell density of 10^8 cells/ml after 48 hrs by XTT assay; conditions: DSY1050, 48 h; outline: as §2
Candida albicans [6] = assay: Antimicrobial activity against fluconazole-resistant Candida albicans FH5 dissociated biofilms at cell density of 10^8 cells/ml after 48 hrs by XTT assay; conditions: FH5, 48 h; outline: as §3
Candida albicans [7] = assay: Antimicrobial activity against Candida albicans FH1 at planktonic cell density of 10^3 cells/ml after 48 hrs by XTT assay; conditions: FH1, 48 h; outline: as §2
Candida albicans [8] = assay: Antimicrobial activity against Candida albicans SC5314 intact biofilms after 48 hrs by XTT assay; conditions: SC5314, 48 h; outline: as §1
Candida albicans [9] = assay: Antimicrobial activity against Chk1 deficient Candida albicans CHK21 dissociated biofilms at cell density of 10^3 cells/ml after 48 hrs by XTT assay; conditions: CHK21, 48 h; outline: as §3
Candida albicans [10] = assay: Antimicrobial activity against Cdr1, Cdr2 and Mdr1 deficient Candida albicans DSY1050 dissociated biofilms at cell density of 10^3 cells/ml after 48 hrs by XTT assay; conditions: DSY1050, 48 h; outline: as §3
Candida albicans [11] = assay: Antimicrobial activity against Cdr1, Cdr2 and Mdr1 deficient Candida albicans DSY1050 dissociated biofilms at cell density of 10^8 cells/ml after 48 hrs by XTT assay; conditions: DSY1050, 48 h; outline: as §3
Candida albicans [12] = assay: Antimicrobial activity against Candida albicans GDH2346 dissociated biofilms at cell density of 10^3 cells/ml after 48 hrs by XTT assay; conditions: GDH2346, 48 h; outline: as §3
Candida albicans [13] = assay: Antimicrobial activity against fluconazole-resistant Candida albicans FH5 dissociated biofilms at cell density of 10^3 cells/ml after 48 hrs by XTT assay; conditions: FH5, 48 h; outline: as §3
Candida albicans [14] = assay: Antimicrobial activity against Chk1 deficient Candida albicans CHK21 intact biofilms after 48 hrs by XTT assay; conditions: CHK21, 48 h; outline: as §1
Candida albicans [15] = assay: Antimicrobial activity against Candida albicans FH1 dissociated biofilms at cell density of 10^3 cells/ml after 48 hrs by XTT assay; conditions: FH1, 48 h; outline: as §3
Candida albicans [16] = assay: Antimicrobial activity against Candida albicans SC5314 at planktonic cell density of 10^3 cells/ml after 48 hrs by XTT assay; conditions: SC5314, 48 h; outline: as §2
Candida albicans [17] = assay: Antimicrobial activity against Chk1 deficient Candida albicans CHK21 dissociated biofilms at cell density of 10^8 cells/ml after 48 hrs by XTT assay; conditions: CHK21, 48 h; outline: as §3
Candida albicans [18] = assay: Antimicrobial activity against fluconazole-resistant Candida albicans FH5 at planktonic cell density of 10^3 cells/ml after 48 hrs by XTT assay; conditions: FH5, 48 h; outline: as §2
Candida albicans [19] = assay: Antimicrobial activity against Candida albicans SC5314 biofilms upto 12 hrs by XTT assay; conditions: SC5314, 12 h
Outline: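 SC5314 biofilm development followed over 72 h in polystyrene wells. At intervals the developing biofilm was exposed to fluconazole or amphotericin B, and metabolic activity was read by XTT/menadione reduction at 490 nm.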

Candida albicans [20] = assay: Antimicrobial activity against Candida albicans FH1 at planktonic cell density of 10^8 cells/ml after 48 hrs by XTT assay; conditions: FH1, 48 h; outline: as §2
Candida albicans [21] = assay: Antimicrobial activity against Candida albicans GDH2346 intact biofilms after 48 hrs by XTT assay; conditions: GDH2346, 48 h; outline: as §1
Candida albicans [22] = assay: Antimicrobial activity against Chk1 deficient Candida albicans CHK21 at planktonic cell density of 10^3 cells/ml after 48 hrs by XTT assay; conditions: CHK21, 48 h; outline: as §2
Candida albicans [23] = assay: Antimicrobial activity against Candida albicans SC5314 dissociated biofilms at cell density of 10^3 cells/ml after 48 hrs by XTT assay; conditions: SC5314, 48 h; outline: as §3
Candida albicans [24] = assay: Antimicrobial activity against Candida albicans SC5314 dissociated biofilms at cell density of 10^8 cells/ml after 48 hrs by XTT assay; conditions: SC5314, 48 h; outline: as §3
Candida albicans [25] = assay: Antimicrobial activity against Cdr1, Cdr2 and Mdr1 deficient Candida albicans DSY1050 at planktonic cell density of 10^3 cells/ml after 48 hrs by XTT assay; conditions: DSY1050, 48 h; outline: as §2
Candida albicans [26] = assay: Antimicrobial activity against Candida albicans GDH2346 dissociated biofilms at cell density of 10^8 cells/ml after 48 hrs by XTT assay; conditions: GDH2346, 48 h; outline: as §3
Candida albicans [27] = assay: Antimicrobial activity against Chk1 deficient Candida albicans CHK21 at planktonic cell density of 10^8 cells/ml after 48 hrs by XTT assay; conditions: CHK21, 48 h; outline: as §2
Candida albicans [28] = assay: Antimicrobial activity against Cdr1, Cdr2 and Mdr1 deficient Candida albicans DSY1050 intact biofilms after 48 hrs by XTT assay; conditions: DSY1050, 48 h; outline: as §1
Candida albicans [29] = assay: Antimicrobial activity against Candida albicans FH1 intact biofilms after 48 hrs by XTT assay; conditions: FH1, 48 h; outline: as §1
Candida albicans [30] = assay: Antimicrobial activity against Candida albicans GDH2346 at planktonic cell density of 10^8 cells/ml after 48 hrs by XTT assay; conditions: GDH2346, 48 h; outline: as §2
Candida albicans [31] = assay: Antimicrobial activity against Candida albicans SC5314 biofilms after 24 hrs by XTT assay; conditions: SC5314, 24 h
Outline: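 Intact biofilms formed from 1 x 10^6 cells/ml in RPMI in polystyrene microtiter wells, 48 h at 37°C in a moist chamber, then washed once and covered with 100 µl RPMI. A twofold drug series was added in the same well for 24 h at 37°C. Metabolic activity was read by XTT (0.5 g/liter, 1 µM menadione, up to 2 h) at 490 nm.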

Candida albicans [32] = assay: Antimicrobial activity against Candida albicans assessed as cell viability at cell density of 2 x 10^4 cells/ml preincubated for 1 hr
Candida albicans [33] = assay: Antimicrobial activity against fluconazole-resistant Candida albicans FH5 at planktonic cell density of 10^8 cells/ml after 48 hrs by XTT assay; conditions: FH5, 48 h; outline: as §2

C[C@@H]1[C@H](O)[C@@H](C)/C=C/C=C/C=C/C=C/C=C/C=C/C=C/[C@H](O[C@@H]2O[C@H](C)[C@@H](O)[C@H](N)[C@@H]2O)C[C@@H]2O[C@](O)(C[C@@H](O)C[C@@H](O)[C@H](O)CC[C@@H](O)C[C@@H](O)CC(=O)O[C@H]1C)C[C@H](O)[C@H]2C(=O)O [AMPHOTERICIN B]
MIC80 (Candida albicans [1]): > 32 µg/mL
MIC80 (Candida albicans [2]): > 32 µg/mL
MIC80 (Candida albicans [3]): 0.125 µg/mL (≈ 0.135 µM)
MIC80 (Candida albicans [4]): > 32 µg/mL
MIC80 (Candida albicans [5]): > 32 µg/mL
MIC80 (Candida albicans [6]): > 32 µg/mL
MIC80 (Candida albicans [7]): 0.125 µg/mL (≈ 0.135 µM)
MIC80 (Candida albicans [8]): > 32 µg/mL
MIC80 (Candida albicans [9]): 0.25 µg/mL (≈ 0.271 µM)
MIC80 (Candida albicans [10]): 0.25 µg/mL (≈ 0.271 µM)
MIC80 (Candida albicans [11]): > 32 µg/mL
MIC80 (Candida albicans [12]): 0.5 µg/mL (≈ 0.541 µM)
MIC80 (Candida albicans [13]): 0.25 µg/mL (≈ 0.271 µM)
MIC80 (Candida albicans [14]): > 32 µg/mL
MIC80 (Candida albicans [15]): 0.125 µg/mL (≈ 0.135 µM)
MIC80 (Candida albicans [16]): 0.125 µg/mL (≈ 0.135 µM)
MIC80 (Candida albicans [17]): > 32 µg/mL
MIC80 (Candida albicans [18]): 0.25 µg/mL (≈ 0.271 µM)
MIC80 (Candida albicans [19]): 0.125 µg/mL (≈ 0.135 µM)
MIC80 (Candida albicans [20]): > 32 µg/mL
MIC80 (Candida albicans [21]): 32 µg/mL (≈ 34.6 µM)
MIC80 (Candida albicans [22]): 0.125 µg/mL (≈ 0.135 µM)
MIC80 (Candida albicans [23]): 0.5 µg/mL (≈ 0.541 µM)
MIC80 (Candida albicans [24]): > 32 µg/mL
MIC80 (Candida albicans [25]): 0.25 µg/mL (≈ 0.271 µM)
MIC80 (Candida albicans [26]): > 32 µg/mL
MIC80 (Candida albicans [27]): > 32 µg/mL
MIC80 (Candida albicans [28]): > 32 µg/mL
MIC80 (Candida albicans [29]): > 32 µg/mL
MIC80 (Candida albicans [30]): > 32 µg/mL
MIC80 (Candida albicans [31]): > 8 µg/mL
Activity (Candida albicans [32]): 80%
MIC80 (Candida albicans [33]): > 32 µg/mL
